Reference: ChEMBL document CHEMBL1141651, “Discovery of a potent, selective, and orally active proteasome inhibitor for the treatment of cancer” (J Med Chem, 2008)
Active and inactive are the calls of the source. No cut-off for these calls is given here.

How the values were obtained:
[1] = Inhibition of chymotrypsin-like activity of human erythrocyte 20S proteasome
In short: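 Isolated 20S proteasome purified from human erythrocytes was tested in a fluorimetric kinetic assay of chymotrypsin-like activity. Potency is reported as IC50.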

[2] = Inhibition of bovine alpha chymotrypsin; parameters: species or system Bos taurus
[3] = Inhibition of chymotrypsin-like activity of human 20S proteasome in Molt4 cells; format: cell-based; settings: molt-4
In short: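 Intact human leukemia Molt-4 cells were given the cell-permeable fluorogenic chymotrypsin-like substrate MeOSuc-FLF-AFC, so the read-out also reflects inhibitor cell permeability. Potency is reported as EC50.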

[4] = tested on: A2780; test: Cytotoxicity against human A2780 cells; format: functional, cell-based
In short: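 Antiproliferative activity was measured in A2780 ovarian carcinoma cells with a standard colorimetric assay of cell proliferation and viability. Results are expressed as IC50.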

[5] = target: Caspase-7 (Homo sapiens) (UniProt P55210); test: Inhibition of human caspase 7 at 10 uM
[6] = target: Caspase-8 (Homo sapiens) (UniProt Q14790); test: Inhibition of human caspase 8 at 10 uM
[7] = target: Caspase-9 (Homo sapiens) (UniProt P55211); test: Inhibition of human caspase 9 at 10 uM
[8] = target: Dipeptidyl peptidase 4 (Homo sapiens) (UniProt P27487); test: Inhibition of human DPP4 at 10 uM
[9] = target: Endothelin-converting enzyme 1 (Homo sapiens) (UniProt P42892); test: Inhibition of human ECE1 at 10 uM
[10] = target: Neprilysin (Homo sapiens) (UniProt P08473); test: Inhibition of human NEP at 10 uM
[11] = species: Sus scrofa; test: Inhibition of pig pepsin at 10 uM
[12] = Inhibition of bacterial prolyl oligopeptidase at 10 uM
[13] = target: Plasminogen (Homo sapiens) (UniProt P00747); test: Inhibition of human plasmin at 10 uM
[14] = species: Homo sapiens; test: Inhibition of human chymotrypsin at 10 uM
[15] = Half life in CD1 mouse at 0.8 mg/kg, iv; format: ADME, organism-based; parameters: dose 0.8 mg/kg, route intravenous; settings: in vivo
In short: (§1)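 Female Sprague–Dawley rats and CD-1 mice each received a single iv or oral (po) dose. Terminal half-life and systemic clearance were estimated from plasma exposure over time, alongside AUC0→∞, Vss and absolute oral bioavailability.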

[16] = AUC (0 to infinity) in CD1 mouse at 0.8 mg/kg, iv; format: ADME, organism-based; parameters: time infinity, dose 0.8 mg/kg, route intravenous; settings: plasma
In short: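 CD-1 mice received a single dose by the iv or oral route. AUC from 0 to infinity was reported with terminal half-life, Vss, clearance and absolute oral bioavailability.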

[17] = Volume of distribution at steady state in CD1 mouse at 0.8 mg/kg, iv; format: ADME, organism-based; parameters: dose 0.8 mg/kg, route intravenous; settings: in vivo, read-out: Vdss
In short: (§2)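 Single-dose pharmacokinetics after iv or oral administration in female Sprague–Dawley rats and in CD-1 mice; plasma exposure (AUC0–∞) used to derive steady-state volume of distribution, clearance, terminal half-life and absolute oral bioavailability.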

[18] = Clearance in CD1 mouse at 0.8 mg/kg, iv; format: ADME, organism-based; parameters: dose 0.8 mg/kg, route intravenous; settings: in vivo; in short: as §1
[19] = Half life in CD1 mouse at 4 mg/kg, po; format: ADME, organism-based; parameters: dose 4 mg/kg, route oral; settings: in vivo; in short: as §1
[20] = AUC (0 to infinity) in CD1 mouse at 4 mg/kg, po; format: ADME, organism-based; parameters: time infinity, dose 4 mg/kg, route oral; settings: plasma
[21] = Oral bioavailability in CD1 mouse at 4 mg/kg; format: ADME, organism-based; settings: in vivo; in short: as §2
[22] = tested on: Mus musculus; test: Inhibition of 20S proteasome beta5beta1 subunit binding in human RPMI 8226 cells xenografted mouse; format: functional, organism-based
[23] = target: Calpain-1 catalytic subunit (Homo sapiens) (UniProt P07384); test: Inhibition of human calpain 1 at 10 uM
[24] = target: Dipeptidyl peptidase 1 (Bos taurus) (UniProt Q3ZCJ8); test: Inhibition of bovine cathepsin C at 10 uM
[25] = target: Cathepsin D (Homo sapiens) (UniProt P07339); test: Inhibition of human cathepsin D at 10 uM
[26] = target: Cathepsin E (Homo sapiens) (UniProt P14091); test: Inhibition of human cathepsin E at 10 uM
[27] = target: Cathepsin G (Homo sapiens) (UniProt P08311); test: Inhibition of human cathepsin G at 10 uM
[28] = target: Cathepsin G (Homo sapiens, UniProt P08311); test: Inhibition of human cathepsin G
[29] = target: Pro-cathepsin H (Homo sapiens) (UniProt P09668); test: Inhibition of human cathepsin H at 10 uM
[30] = target: Procathepsin L (Homo sapiens) (UniProt P07711); test: Inhibition of human cathepsin L at 10 uM
[31] = target: Cathepsin S (Homo sapiens) (UniProt P25774); test: Inhibition of human cathepsin S at 10 uM
[32] = target: Cathepsin Z (Homo sapiens) (UniProt Q9UBR2); test: Inhibition of human cathepsin Z at 10 uM
[33] = target: Chymase (Homo sapiens) (UniProt P23946); test: Inhibition of human chymase at 10 uM
[34] = target: Chymase (Homo sapiens, UniProt P23946); test: Inhibition of human chymase
[35] = Inhibition of human chymotrypsin
In short: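 Cross-reactivity was tested against human pancreas α-chymotrypsin using a fluorogenic specific substrate. Results are expressed as IC50.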

[36] = target: Coagulation factor VII (Homo sapiens) (UniProt P08709); test: Inhibition of human factor 7a at 10 uM
[37] = target: Coagulation factor X (Homo sapiens) (UniProt P00742); test: Inhibition of human factor 10a at 10 uM
[38] = target: Protease (Human immunodeficiency virus 1) (UniProt Q9YQ12); test: Inhibition of HIV1 protease at 10 uM
[39] = target: Plasma kallikrein (Homo sapiens) (UniProt P03952); test: Inhibition of human plasma kallikrein at 10 uM
[40] = target: Interstitial collagenase (Homo sapiens) (UniProt P03956); test: Inhibition of human MMP1 at 10 uM
[41] = target: 72 kDa type IV collagenase (Homo sapiens) (UniProt P08253); test: Inhibition of human MMP2 at 10 uM
[42] = target: Stromelysin-1 (Homo sapiens) (UniProt P08254); test: Inhibition of human MMP3 at 10 uM
[43] = target: Matrilysin (Homo sapiens) (UniProt P09237); test: Inhibition of human MMP7 at 10 uM
[44] = target: Neutrophil collagenase (Homo sapiens) (UniProt P22894); test: Inhibition of human MMP8 at 10 uM
[45] = target: Macrophage metalloelastase (Homo sapiens) (UniProt P39900); test: Inhibition of human MMP12 at 10 uM
[46] = target: Caspase-1 (Homo sapiens) (UniProt P29466); test: Inhibition of human caspase 1 at 10 uM
[47] = target: Caspase-2 (Homo sapiens) (UniProt P42575); test: Inhibition of human caspase 2 at 10 uM
[48] = target: Caspase-3 (Homo sapiens) (UniProt P42574); test: Inhibition of human caspase 3 at 10 uM
[49] = target: Renin (Homo sapiens) (UniProt P00797); test: Inhibition of human renin at 10 uM
[50] = target: Prothrombin (Homo sapiens) (UniProt P00734); test: Inhibition of human thrombin at 10 uM
[51] = target: Tissue-type plasminogen activator (Homo sapiens) (UniProt P00750); test: Inhibition of human TPA at 10 uM
[52] = target: Trypsin (Homo sapiens) (UniProt P07477+P07478+P35030); test: Inhibition of human trypsin at 10 uM; format: protein assay
[53] = species: Homo sapiens; test: Inhibition of human tryptase at 10 uM
[54] = target: Neutrophil elastase (Homo sapiens) (UniProt P08246); test: Inhibition of human neutrophil elastase 2 at 10 uM
[55] = species: Sus scrofa; test: Inhibition of pig pancreatic elastase 1 at 10 uM
[56] = target: Disintegrin and metalloproteinase domain-containing protein 17 (Homo sapiens) (UniProt P78536); test: Inhibition of human TACE at 10 uM
[57] = Metabolic stability in mouse liver microsomes; format: ADME, Microsome
[58] = Metabolic stability in rat liver microsomes; format: ADME, Microsome
[59] = Metabolic stability in dog liver microsomes; format: ADME, Canis lupus familiaris, Microsome
[60] = Metabolic stability in human liver microsomes; format: ADME, Microsome
[61] = Protein binding in mouse plasma; format: ADME, cell-free; settings: read-out: PPB (converted)
[62] = Protein binding in rat plasma; format: ADME, cell-free; settings: read-out: PPB (converted)
[63] = Protein binding in dog plasma; format: ADME, cell-free, Canis lupus familiaris; settings: read-out: PPB (converted)

Cathepsin D (Homo sapiens), sequence (P07339 65-162 limits assumed): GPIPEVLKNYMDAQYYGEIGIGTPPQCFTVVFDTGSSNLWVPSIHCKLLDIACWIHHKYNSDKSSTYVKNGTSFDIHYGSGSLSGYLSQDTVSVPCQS
Cathepsin D (Homo sapiens), sequence (P07339 169-412 limits assumed): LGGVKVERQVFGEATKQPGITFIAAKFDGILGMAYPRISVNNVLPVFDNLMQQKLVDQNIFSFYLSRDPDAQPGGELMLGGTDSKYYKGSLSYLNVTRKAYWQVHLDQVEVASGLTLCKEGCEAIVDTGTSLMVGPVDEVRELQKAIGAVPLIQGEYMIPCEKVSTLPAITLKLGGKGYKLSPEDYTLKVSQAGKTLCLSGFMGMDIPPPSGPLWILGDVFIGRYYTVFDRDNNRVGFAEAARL
Plasma kallikrein (Homo sapiens), sequence (P03952 20-390 limits assumed): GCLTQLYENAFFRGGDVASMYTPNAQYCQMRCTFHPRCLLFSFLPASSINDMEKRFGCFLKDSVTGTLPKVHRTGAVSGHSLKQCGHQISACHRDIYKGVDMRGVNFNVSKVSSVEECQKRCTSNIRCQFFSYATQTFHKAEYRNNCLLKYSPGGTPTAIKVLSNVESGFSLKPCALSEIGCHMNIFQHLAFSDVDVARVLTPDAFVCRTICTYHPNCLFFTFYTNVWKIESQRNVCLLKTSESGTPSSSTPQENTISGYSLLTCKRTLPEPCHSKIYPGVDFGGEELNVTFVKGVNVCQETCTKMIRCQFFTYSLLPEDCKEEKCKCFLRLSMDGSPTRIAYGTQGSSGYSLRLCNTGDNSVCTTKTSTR
Plasma kallikrein (Homo sapiens), sequence (P03952 391-638 limits assumed): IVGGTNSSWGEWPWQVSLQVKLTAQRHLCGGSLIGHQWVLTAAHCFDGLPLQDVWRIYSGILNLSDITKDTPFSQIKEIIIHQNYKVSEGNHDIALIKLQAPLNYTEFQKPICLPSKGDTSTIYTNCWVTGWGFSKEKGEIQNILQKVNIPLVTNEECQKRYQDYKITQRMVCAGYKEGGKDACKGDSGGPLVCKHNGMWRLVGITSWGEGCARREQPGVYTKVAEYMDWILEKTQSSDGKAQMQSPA
Caspase-1 (Homo sapiens), sequence (P29466 120-297 limits assumed): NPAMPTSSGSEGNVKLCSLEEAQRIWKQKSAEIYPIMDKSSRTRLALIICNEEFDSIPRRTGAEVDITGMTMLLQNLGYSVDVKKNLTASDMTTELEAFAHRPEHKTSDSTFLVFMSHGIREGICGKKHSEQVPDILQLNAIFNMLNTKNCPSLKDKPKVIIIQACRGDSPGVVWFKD
Caspase-1 (Homo sapiens), sequence (P29466 317-404 limits assumed): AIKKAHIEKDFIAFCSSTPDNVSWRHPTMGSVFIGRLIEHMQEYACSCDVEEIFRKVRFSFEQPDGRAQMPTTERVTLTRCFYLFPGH
Cathepsin G (Homo sapiens), sequence (P08311 whole entry): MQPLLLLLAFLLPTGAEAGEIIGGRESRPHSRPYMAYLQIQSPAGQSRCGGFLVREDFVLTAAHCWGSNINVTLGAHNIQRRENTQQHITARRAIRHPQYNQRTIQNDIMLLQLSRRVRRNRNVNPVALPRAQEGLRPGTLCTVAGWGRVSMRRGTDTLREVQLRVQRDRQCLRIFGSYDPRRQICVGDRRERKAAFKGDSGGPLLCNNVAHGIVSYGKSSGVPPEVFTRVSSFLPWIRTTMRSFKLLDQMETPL
Cathepsin G, sequence (P08311 whole entry): as above
Cathepsin Z (Homo sapiens), sequence (Q9UBR2 whole entry): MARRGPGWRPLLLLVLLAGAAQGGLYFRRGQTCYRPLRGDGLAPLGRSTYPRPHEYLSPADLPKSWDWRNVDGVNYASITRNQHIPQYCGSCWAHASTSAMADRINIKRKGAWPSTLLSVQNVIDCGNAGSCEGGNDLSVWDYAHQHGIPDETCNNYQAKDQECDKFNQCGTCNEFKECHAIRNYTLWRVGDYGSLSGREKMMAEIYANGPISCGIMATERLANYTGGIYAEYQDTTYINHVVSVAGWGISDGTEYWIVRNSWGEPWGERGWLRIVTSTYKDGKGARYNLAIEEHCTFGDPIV
Dipeptidyl peptidase 1 (Bos taurus), sequence (Q3ZCJ8 25-134 limits assumed): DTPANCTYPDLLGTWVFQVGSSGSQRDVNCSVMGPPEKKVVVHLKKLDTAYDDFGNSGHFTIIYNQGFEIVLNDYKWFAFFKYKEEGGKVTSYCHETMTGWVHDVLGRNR
Dipeptidyl peptidase 1 (Bos taurus), sequence (Q3ZCJ8 231-394 limits assumed): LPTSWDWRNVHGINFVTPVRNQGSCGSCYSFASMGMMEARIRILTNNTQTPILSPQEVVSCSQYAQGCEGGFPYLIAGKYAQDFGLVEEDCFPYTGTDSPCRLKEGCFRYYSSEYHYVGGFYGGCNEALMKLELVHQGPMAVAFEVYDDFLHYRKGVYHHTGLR
Dipeptidyl peptidase 1 (Bos taurus), sequence (Q3ZCJ8 395-463 limits assumed): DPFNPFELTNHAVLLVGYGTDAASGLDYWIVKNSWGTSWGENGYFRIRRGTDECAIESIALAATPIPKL
Cathepsin S (Homo sapiens), sequence (P25774 115-331 limits assumed): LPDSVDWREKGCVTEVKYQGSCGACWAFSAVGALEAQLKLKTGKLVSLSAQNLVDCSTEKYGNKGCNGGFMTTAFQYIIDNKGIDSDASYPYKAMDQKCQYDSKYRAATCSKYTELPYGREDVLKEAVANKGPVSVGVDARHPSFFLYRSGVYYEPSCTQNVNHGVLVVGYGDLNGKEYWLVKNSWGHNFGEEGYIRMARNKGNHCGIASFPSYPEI
Procathepsin L (Homo sapiens), sequence (P07711 114-333 limits assumed): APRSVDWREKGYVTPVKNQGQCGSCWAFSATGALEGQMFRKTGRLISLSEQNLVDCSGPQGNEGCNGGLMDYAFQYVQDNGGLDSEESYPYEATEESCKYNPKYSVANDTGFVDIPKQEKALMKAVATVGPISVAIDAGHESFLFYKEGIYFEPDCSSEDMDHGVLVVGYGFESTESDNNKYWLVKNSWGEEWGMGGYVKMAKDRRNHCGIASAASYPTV
Renin (Homo sapiens), sequence (P00797 whole entry): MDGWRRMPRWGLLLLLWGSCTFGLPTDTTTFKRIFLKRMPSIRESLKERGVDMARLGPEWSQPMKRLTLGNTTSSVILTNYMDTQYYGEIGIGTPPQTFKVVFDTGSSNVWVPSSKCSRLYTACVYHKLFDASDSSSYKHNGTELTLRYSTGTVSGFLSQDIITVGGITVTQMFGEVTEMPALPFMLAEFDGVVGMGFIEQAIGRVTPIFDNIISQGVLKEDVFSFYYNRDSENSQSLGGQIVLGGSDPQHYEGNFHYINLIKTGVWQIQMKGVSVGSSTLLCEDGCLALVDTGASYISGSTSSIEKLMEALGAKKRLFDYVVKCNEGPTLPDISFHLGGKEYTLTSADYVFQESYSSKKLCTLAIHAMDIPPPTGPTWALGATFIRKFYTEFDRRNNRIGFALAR
Caspase-7 (Homo sapiens), sequence (P55210 24-198 limits assumed): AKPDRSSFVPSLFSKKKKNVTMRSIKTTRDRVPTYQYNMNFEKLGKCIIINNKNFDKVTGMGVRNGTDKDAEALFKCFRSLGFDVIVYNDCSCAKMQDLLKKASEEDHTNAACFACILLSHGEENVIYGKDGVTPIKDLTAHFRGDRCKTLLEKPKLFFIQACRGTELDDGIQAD
Caspase-7 (Homo sapiens), sequence (P55210 207-303 limits assumed): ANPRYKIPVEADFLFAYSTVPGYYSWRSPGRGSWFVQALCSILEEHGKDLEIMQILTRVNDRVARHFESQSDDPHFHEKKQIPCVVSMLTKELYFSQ
Protease (Human immunodeficiency virus 1), sequence (Q9YQ12 as listed by the source): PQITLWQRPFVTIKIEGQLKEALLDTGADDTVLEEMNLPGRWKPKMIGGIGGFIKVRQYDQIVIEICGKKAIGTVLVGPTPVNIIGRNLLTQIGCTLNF
Stromelysin-1 (Homo sapiens), sequence (P08254 100-477 limits assumed): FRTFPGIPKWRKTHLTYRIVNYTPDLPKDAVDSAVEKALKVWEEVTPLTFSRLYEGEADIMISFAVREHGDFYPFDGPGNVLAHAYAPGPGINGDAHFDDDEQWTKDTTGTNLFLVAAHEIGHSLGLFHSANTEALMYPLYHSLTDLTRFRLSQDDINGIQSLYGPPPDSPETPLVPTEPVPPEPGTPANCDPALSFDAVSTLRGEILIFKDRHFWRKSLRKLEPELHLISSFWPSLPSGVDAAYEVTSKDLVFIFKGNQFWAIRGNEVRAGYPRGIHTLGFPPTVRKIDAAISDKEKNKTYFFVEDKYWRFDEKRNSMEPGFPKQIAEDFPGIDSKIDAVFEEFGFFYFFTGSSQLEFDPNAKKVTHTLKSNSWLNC
Coagulation factor X (Homo sapiens), sequence (P00742 41-179 limits assumed): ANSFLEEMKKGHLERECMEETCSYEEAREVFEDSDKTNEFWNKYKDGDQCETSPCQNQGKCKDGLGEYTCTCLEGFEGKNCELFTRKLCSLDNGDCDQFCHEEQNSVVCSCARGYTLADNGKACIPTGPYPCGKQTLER
Coagulation factor X (Homo sapiens), sequence (P00742 235-488 limits assumed): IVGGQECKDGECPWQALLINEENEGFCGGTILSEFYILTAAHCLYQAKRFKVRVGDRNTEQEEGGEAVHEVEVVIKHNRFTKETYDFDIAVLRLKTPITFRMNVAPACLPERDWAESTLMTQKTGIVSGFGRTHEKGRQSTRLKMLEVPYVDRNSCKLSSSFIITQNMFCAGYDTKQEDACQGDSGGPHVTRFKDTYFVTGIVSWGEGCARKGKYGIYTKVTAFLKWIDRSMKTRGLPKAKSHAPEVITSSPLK
Matrilysin (Homo sapiens), sequence (P09237 whole entry): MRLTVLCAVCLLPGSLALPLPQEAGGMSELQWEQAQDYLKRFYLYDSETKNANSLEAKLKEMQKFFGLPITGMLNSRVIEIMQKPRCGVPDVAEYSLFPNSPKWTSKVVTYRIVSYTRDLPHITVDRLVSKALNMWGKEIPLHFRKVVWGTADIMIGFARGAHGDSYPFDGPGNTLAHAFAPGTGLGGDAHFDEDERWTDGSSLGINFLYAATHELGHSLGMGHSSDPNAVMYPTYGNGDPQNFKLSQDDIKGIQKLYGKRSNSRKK

In the case of CC(C)C[C@H](NC(=O)[C@@H](NC(=O)c1ccc(-c2ccccc2)cc1)[C@@H](C)O)B(O)O, the IC50 [1] is reported as 0.9 nM, the IC50 [2] is reported as 600 nM and the EC50 [3] is reported as 21 nM. It also gave an IC50 [4] of 4.9 nM.
Molecule CC(C)C[C@H](NC(=O)[C@@H](NC(=O)c1cnc(-c2ccccc2)cn1)[C@@H](C)O)B(O)O has an IC50 [1] of 1.8 nM, an IC50 [2] of 270 nM and an EC50 [3] of 21 nM. It also gave an IC50 [4] of 8.2 nM.
For CC(C)C[C@H](NC(=O)[C@@H](NC(=O)c1cc(-c2ccccc2)ccn1)[C@@H](C)O)B(O)O, the IC50 [1] was 2 nM, the IC50 [2] was 290 nM and the EC50 [3] was 18.6 nM. The IC50 [4] was 5.1 nM.
With CC(C)C[C@H](NC(=O)[C@@H](NC(=O)c1cnccn1)[C@@H](C)O)B(O)O the IC50 [1] was 42 nM and the EC50 [3] was 1350 nM.
CC(C)C[C@H](NC(=O)[C@H](Cc1ccccc1)NC(=O)c1cnccn1)B(O)O [BORTEZOMIB] gave an inhibition [5] of 1%, an inhibition [6] of -4% and an inhibition [7] of 0%. It also gave an inhibition [8] of 1%, an inhibition [9] of 26% and an inhibition [10] of 9%. The inhibition [11] was 8%, the inhibition [12] was 9% and the inhibition [13] was 22%. The inhibition [14] was 86%, the IC50 [1] was 3.8 nM and the IC50 [2] was 500 nM. It also gave an EC50 [3] of 21 nM, an IC50 [4] of 1.7 nM and a half-life [15] of 98 h. For the same molecule, the AUC(0-inf) [16] was 927 ng·h/mL, the Vd [17] was 102 L/kg and the clearance [18] was 14.3 mL/min/kg. It also gave a half-life [19] of 70 h, an AUC(0-inf) [20] of 499 ng·h/mL and a bioavailability [21] of 11%. For the same molecule, the Activity [22] was “inactive”, the inhibition [23] was 0% and the inhibition [24] was 5%. The inhibition [25] was -1%, the inhibition [26] was -3% and the inhibition [27] was 96%. For the same molecule, the IC50 [28] was 520 nM, the inhibition [29] was 8% and the inhibition [30] was 50%. It also gave an inhibition [31] of 48%, an inhibition [32] of 27% and an inhibition [33] of 95%. For the same molecule, the IC50 [34] was 1190 nM, the IC50 [35] was 1220 nM and the inhibition [36] was 4%. For the same molecule, the inhibition [37] was 4%, the inhibition [38] was -2% and the inhibition [39] was 6%. The inhibition [40] was 6%, the inhibition [41] was -1% and the inhibition [42] was -1%. For the same molecule, the inhibition [43] was -6%, the inhibition [44] was 3% and the inhibition [45] was -7%. It also gave an inhibition [46] of 0%, an inhibition [47] of 1% and an inhibition [48] of 2%. It also gave an inhibition [49] of -1%, an inhibition [50] of 2% and an inhibition [51] of 1%. It also gave an inhibition [52] of -1%, an inhibition [53] of 0% and an inhibition [54] of 27%. The inhibition [55] was -1%, the inhibition [56] was 2% and the half-life [57] was 21 min. For the same molecule, the half-life [58] was 16 min, the half-life [59] was greater than 40 min and the half-life [60] was 37 min. For the same molecule, the fraction unbound [61] was 0.049, the fraction unbound [62] was 0.069 and the fraction unbound [63] was 0.058.
